Assay results taken from ChEMBL document CHEMBL4316619 (Bioorg Med Chem Lett, 2019).

What was measured:
[1] = AUClast in C57BL/6 mouse plasma at 30 mg/kg, ip; format: ADME, organism-based; parameters: dose 30 mg/kg, route intraperitoneal, time 0 - last
Outline: (§1)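 Male C57BL/6 mice received a single intraperitoneal dose of 30 mg/kg (N=3). Compound concentrations were followed over time in plasma, liver and lung. Tmax, Cmax, terminal t1/2, AUClast and AUCINF were derived from the mean concentration-time profiles.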

[2] = Drug level in C57BL/6 mouse lung at 30 mg/kg, ip measured at 0.083 hrs; format: ADME, organism-based; conditions: in vivo; outline: as §1

COc1cc(-c2ccnc3c2c(C)nn3-c2ccc(C(F)(F)F)cc2)ccc1O
AUC(0-t) [1]: 7660 ng·h/mL
Drug uptake [2]: 20891 nmol/kg
